Laboratory results reported in PMC10693208 (Evolutionary Bioinformatics Online, 2023).
Values joined by “and” are separate entries in the source; they are usually repeats but may differ in a detail not shown here. Equal entries are not always repeated. Where two headings read alike, the source gives them in different places.

Assays:
EGFR^T790M = EGFR^T790M (Homo sapiens, UniProt P00533, T790M); assay: In vitro EGFR kinase inhibition; assay type: biochemical
Casp3 = assay: RT-PCR, Casp3 level in HCT-116 cells; assay type: cell-based, human; conditions: HCT-116 treated with 23.3 µM, vs control cells = 1
Method in brief: (§1)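 Total RNA extracted from HCT-116 cells after test compound exposure using a commercial extraction kit. Transcript levels were measured by RT-PCR with SYBR Green master mix. Expression was compared with untreated control cells, taken as 1, and reported as fold change.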

Casp9 = assay: RT-PCR, Casp9 level in HCT-116 cells; assay type: cell-based, human; conditions: HCT-116 treated with 23.3 µM, vs control cells = 1
Method in brief: as §1

EGFR^WT = EGFR^WT (Homo sapiens, UniProt P00533); assay: In vitro EGFR kinase inhibition; assay type: biochemical
Sequence of EGFR^WT (P00533 25-1210): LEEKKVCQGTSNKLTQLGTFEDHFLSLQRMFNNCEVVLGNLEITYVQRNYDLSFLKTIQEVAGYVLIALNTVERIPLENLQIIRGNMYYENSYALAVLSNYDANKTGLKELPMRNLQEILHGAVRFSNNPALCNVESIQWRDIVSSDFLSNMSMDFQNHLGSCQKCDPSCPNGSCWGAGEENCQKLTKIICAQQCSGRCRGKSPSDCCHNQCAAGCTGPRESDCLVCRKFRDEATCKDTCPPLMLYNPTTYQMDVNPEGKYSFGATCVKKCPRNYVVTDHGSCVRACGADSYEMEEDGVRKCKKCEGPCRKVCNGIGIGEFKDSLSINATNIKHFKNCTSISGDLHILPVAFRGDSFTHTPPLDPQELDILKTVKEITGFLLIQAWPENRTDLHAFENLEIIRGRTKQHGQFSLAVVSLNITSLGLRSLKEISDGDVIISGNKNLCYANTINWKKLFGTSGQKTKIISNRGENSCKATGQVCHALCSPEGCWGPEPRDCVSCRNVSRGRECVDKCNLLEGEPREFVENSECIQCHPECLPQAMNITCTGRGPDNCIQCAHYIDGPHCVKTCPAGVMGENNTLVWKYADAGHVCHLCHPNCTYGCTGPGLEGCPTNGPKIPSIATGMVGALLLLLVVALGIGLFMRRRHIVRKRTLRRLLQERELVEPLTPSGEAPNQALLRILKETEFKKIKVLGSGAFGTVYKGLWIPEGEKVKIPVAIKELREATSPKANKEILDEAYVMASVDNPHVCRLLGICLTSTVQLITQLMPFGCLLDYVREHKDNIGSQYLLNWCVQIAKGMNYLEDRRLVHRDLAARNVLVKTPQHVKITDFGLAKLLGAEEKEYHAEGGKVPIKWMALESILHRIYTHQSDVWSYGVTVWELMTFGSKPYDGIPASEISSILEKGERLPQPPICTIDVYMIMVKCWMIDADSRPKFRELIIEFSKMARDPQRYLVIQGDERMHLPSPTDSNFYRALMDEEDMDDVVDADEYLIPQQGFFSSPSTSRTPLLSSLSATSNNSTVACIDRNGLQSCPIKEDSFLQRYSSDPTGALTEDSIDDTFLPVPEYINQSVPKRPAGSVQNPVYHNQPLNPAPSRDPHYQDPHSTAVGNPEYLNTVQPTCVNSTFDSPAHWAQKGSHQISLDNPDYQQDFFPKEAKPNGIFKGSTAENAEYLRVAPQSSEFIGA

BAX = assay: RT-PCR, BAX level in HCT-116 cells; assay type: cell-based, human; conditions: HCT-116 treated with 23.3 µM, vs control cells = 1
Method in brief: as §1

H1975 cells = assay: MTT cytotoxicity, H1975; assay type: cell-based; conditions: Homo sapiens, NCI-H1975, read-out: H1975 IC50
Bcl-2 = assay: RT-PCR, Bcl-2 level in HCT-116 cells; assay type: cell-based, human
HCT-116 cells [1] = assay: Flow cytometric analysis of apoptosis; assay type: cell-based, human
HCT-116 cells [2] = assay: MTT cytotoxicity, HCT-116; assay type: cell-based, human
[3] = Homo sapiens, HCT-116, read-out: HCT-116 IC50, MTT, erlotinib as reference
[4] = read-out: HCT-116 IC50, MTT, erlotinib as reference

Sequence of EGFR^T790M (P00533 25-1210 T790M): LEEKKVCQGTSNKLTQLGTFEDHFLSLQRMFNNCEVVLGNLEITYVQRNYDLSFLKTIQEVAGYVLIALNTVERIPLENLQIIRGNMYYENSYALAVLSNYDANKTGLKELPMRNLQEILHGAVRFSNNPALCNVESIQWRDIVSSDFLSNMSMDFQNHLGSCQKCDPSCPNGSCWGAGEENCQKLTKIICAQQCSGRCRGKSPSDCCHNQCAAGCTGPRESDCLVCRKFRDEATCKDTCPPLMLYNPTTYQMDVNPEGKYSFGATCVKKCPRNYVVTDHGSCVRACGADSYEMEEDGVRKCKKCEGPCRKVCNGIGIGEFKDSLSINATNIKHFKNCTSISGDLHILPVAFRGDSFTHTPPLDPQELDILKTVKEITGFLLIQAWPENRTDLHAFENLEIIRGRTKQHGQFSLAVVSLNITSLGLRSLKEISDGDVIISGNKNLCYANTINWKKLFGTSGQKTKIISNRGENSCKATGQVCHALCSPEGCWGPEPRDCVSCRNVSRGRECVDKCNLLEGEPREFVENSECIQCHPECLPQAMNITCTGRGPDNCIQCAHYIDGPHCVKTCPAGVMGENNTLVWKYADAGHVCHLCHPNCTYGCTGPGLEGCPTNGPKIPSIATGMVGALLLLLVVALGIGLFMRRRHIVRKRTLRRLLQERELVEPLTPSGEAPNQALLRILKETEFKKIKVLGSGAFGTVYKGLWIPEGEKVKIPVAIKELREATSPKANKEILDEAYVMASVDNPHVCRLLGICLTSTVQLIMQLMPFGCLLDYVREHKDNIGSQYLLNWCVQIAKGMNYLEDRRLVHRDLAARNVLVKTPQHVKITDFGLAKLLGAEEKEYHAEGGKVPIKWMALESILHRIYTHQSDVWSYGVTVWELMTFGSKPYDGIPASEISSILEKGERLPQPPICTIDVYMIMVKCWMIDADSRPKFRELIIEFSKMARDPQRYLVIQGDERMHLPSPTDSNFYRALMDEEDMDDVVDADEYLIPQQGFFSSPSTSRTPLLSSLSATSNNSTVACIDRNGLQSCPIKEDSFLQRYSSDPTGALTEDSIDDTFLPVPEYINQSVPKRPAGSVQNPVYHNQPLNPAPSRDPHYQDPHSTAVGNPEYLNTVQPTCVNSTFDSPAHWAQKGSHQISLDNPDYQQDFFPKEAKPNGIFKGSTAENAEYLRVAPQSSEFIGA

Structure (SMILES) | IC50 (EGFR^T790M) [µM] | RT-PCR Fold change Casp3 (Casp3) | RT-PCR Fold change Casp9 (Casp9) | IC50 (EGFR^WT) [µM] | RT-PCR Fold change BAX (BAX) | IC50 (H1975 cells) [µM] | Bcl-2 reduction compared to the control (Bcl-2; HCT-116, reduction factor) [fold] | RT-PCR Fold change Bcl-2 (Bcl-2; HCT-116 treated with 23.3 µM, vs control cells = 1) | increase of the total percentage of apoptotic cells vs control (HCT-116 cells [1]; HCT-116) [folds] | Apoptosis, Early (HCT-116 cells [1]; HCT-116, 72 h, Annexin V/PI) [%] | Apoptosis, Late (HCT-116 cells [1]; HCT-116, 72 h, Annexin V/PI) [%] | Necrosis (HCT-116 cells [1]; HCT-116, 72 h, Annexin V/PI) [%] | IC50 (HCT-116 cells [2]; [3]) [µM] | selectivity index (SI), HCT-116 (HCT-116 cells [2]; SI = IC50 normal cells (Vero) / IC50 cancer cells) | IC50 (HCT-116 cells [2]; [4]) [µM]
Cn1cnc2c1c(=O)n(CC(=O)Nc1c(Cl)cccc1Cl)c(=O)n2C [Compound T-1-DOCA, N-(2,6-Dichlorophenyl)-2-(3,7-dimethyl-2,6-dioxo-2,3,6,7-tetrahydro-1H-purin-1-yl)acetamide] | 0.269 | 3.8 and 3.829 | 2.2 and 2.238 | 0.0569 | 5.522 | 14.1 | 2 | 0.521 | ~10 | 8.55 | 18.07 | 3.09 | 23.4 | 4.1 | 23.3
C#Cc1cccc(Nc2ncnc3cc(OCCOC)c(OCCOC)cc23)c1 [Erlotinib, reference compound] | – | – | – | – | – | – | – | – | – | – | – | – | 17.8 | – | 17.9
